Results filed as inconclusive are left out. Calls of active or inactive are those of the source.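 Rule for the calls: active = viability below 80% at one or more tested concentrations; inconclusive = replicate runs disagree on the 80% viability cutoff; inactive = viability above 80% at every tested concentration.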
Key:
[1] = viability reduction of Vero E6 cells – cell-based, M1 aminopeptidase campaign, cytotoxicity control for P. falciparum PFM1AAP inhibitor project, dose response (AID 588717); conditions: Vero E6 viability, CellTiter-Glo luminescence, 72 h; at 50 µM (top of the series)
Outline: (§1)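 System: Vero E6 cells / Quantity: 3000 cells/well / Medium: E-MEM plus 10% FBS / Dosing: compound series of 10 points in 2-fold steps / Schedule: 72 h compound exposure at 37 °C, 5% CO2 / Technique: CellTiter-Glo luminescence / Read-out: % viability vs vehicle, CC50 from curve fit / Controls: DMSO vehicle wells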

[2] = test system: Vero E6 viability, CellTiter-Glo luminescence, 72 h; assay: as above
Outline: as §1

SMILES | viability [1] | CC50 [2] [µM]
CC[C@H](C)[C@H](NS(=O)(=O)c1ccc(Br)s1)C(=O)O | 104% (inactive) | 
CC[C@H](C)[C@H](NS(=O)(=O)c1cccs1)C(=O)NCc1ccc(F)cc1 | 95.5% (inactive) | 
CC[C@H](C)[C@H](NC(=O)c1ccc([N+](=O)[O-])cc1)C(=O)NCc1ccccc1 | 88.9% (inactive) | 
CC[C@H](C)[C@H](NC(=O)c1ccc([N+](=O)[O-])cc1)C(=O)NCc1ccc(C(F)(F)F)cc1 | 92.2% (inactive) | 
COc1cccc(-c2ccc(S(=O)(=O)N3CCC(C(=O)NCc4ccc5c(c4)OCO5)CC3)s2)c1 | 83.4% (inactive) | 
COc1ccc(-c2ccc(S(=O)(=O)N3CCC(C(=O)NCc4ccc5c(c4)OCO5)CC3)s2)cc1 | 84.2% (inactive) | 
CC[C@H](C)[C@H](NS(=O)(=O)c1ccc(Br)s1)C(=O)NCc1ccc(C(F)(F)F)cc1 |  | 28.7
CC[C@H](C)[C@H](NS(=O)(=O)c1ccc(Br)s1)C(=O)NCc1ccc(F)cc1 | 97% (inactive) | 

From PubChem BioAssay AID588717 (Southern Research Specialized Biocontainment Screening …, 2011)
